Results published in the array DNA melting data of Ke et al. (doi:10.1101/2024.01.08.574731).

Key:
[1] = melting temperature; fluorescence melt of hairpins on a sequencing array, two-state fit, raised by 9.35 °C to match UV melts; conditions: sodium 0.088 M
Method in brief: (§1)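 Hairpins were imaged by Cy3 fluorescence on a sequenced MiSeq flow cell with annealed Cy3 and quencher oligos, in 50 mM Na-HEPES pH 8.0, 25 mM NaCl, in 2.5 °C steps up to 60 °C. Bootstrapped two-state fits of normalised signals gave melting temperature and folding enthalpy. Four replicates were combined by inverse variance, and fitted temperatures were raised by 9.35 °C to match UV melts.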

[2] = folding enthalpy; higher = less favourable; fluorescence melt of hairpins on a sequencing array, two-state fit; conditions: sodium 0.088 M
Method in brief: as §1

| Sequence | Tm [1] [°C] | folding enthalpy [2] [kcal/mol] |
| --- | --- | --- |
| GCATACGAAAGTAGCTGC ((((((....)))..))) | 48.1 | -23.6 |
| GACACCGAAAGGTGGGTC ((((((....)))..))) | 65.5 | -11.2 |
| GTTCGCGAAAGCGCAAC ((((((....))).))) | 45.6 | -13.9 |
| GCCCTTCGAAAGAACGGC (((.(((....))).))) | 42.2 | -29.7 |
| GCTCTGGGAAACTGGAGC ((((..(....)..)))) | 45.9 | -34.1 |
| GGGAAAGCGAAAGCTCCC (((..(((....)))))) | 51.8 | -20.9 |
| GATCACGTGTGTGATC ((((((....)))))) | 58.9 | -37.3 |
| GGAAGTGCGAAAGCATCC (((..(((....)))))) | 31.3 | -10.6 |
| GCCACGGGAAACCGCGAC (.(.(((....))).).) | 29.1 | -12.1 |
| GAAAGCGAAAGCTGTTC ((((((....))).))) | 34.1 | -10.8 |
| GATCCAAACATGGATC ((((((....)))))) | 50.8 | -32.7 |
| GCTTTGCGAAAGCGAGGC ((.(.((....)).).)) | 49.7 | -17.1 |
| GGATGCGAAAGCAGATCC ((((((....)))..))) | 45.6 | -16.1 |
| GCGTACGACGC ((((...)))) | 53.3 | -23.8 |
| GGTAACCGAAAGGTCACC (((.(((....))).))) | 48.2 | -25 |
| GGCGACGAAAGTCTTGCC ((((((....)))..))) | 48.9 | -19.3 |
| GATCGGGAACCGATC ((((((...)))))) | 68.4 | -36 |
| GCTTAGCGAAAGCGGAGC (((..((....))..))) | 58.7 | -16.8 |
| GATCAAAGAGTTGATC ((((((....)))))) | 37.2 | -21.3 |
| GCCAGCCCGAAAGGGGGC (((..(((....)))))) | 55.3 | -14.7 |
| GCCATGGGAAACTGTGGC ((((..(....)..)))) | 47.1 | -28.2 |
| GGCTTGTCGAAAGACGCC (((..(((....)))))) | 49.9 | -18.5 |
| GTCACACGAAAGTGGGAC (((.(((....))).))) | 69.1 | -31.9 |

| Sequence | Tm [1] [°C] | folding enthalpy [2] [kcal/mol] |
| --- | --- | --- |
| GCGAGGCGAAAGCTTGGC ((.(.((....)).).)) | 46.1 | -12.1 |
| GGCCGATCGAAAGATGCC (((..(((....)))))) | 38.9 | -25.1 |
| CGACGCGGAAACGCTTCG (((.(((....))).))) | 50.5 | -33.6 |
| CGATTGAAAAATCG (((((....))))) | 46 | -27.8 |
| GCAAGGCGAAAGCCCAGC ((..(((....)))..)) | 45.9 | -13.1 |
| GTTACGCGAAAGCGAAAC (((.(((....))).))) | 51.1 | -23.5 |
| GGGGTCCGAAAGGATCCC (((.(((....))).))) | 67.9 | -36 |
| GGTGACGAAAGTCTCACC ((((((....)))..))) | 40.9 | -15.1 |
| CGCGGAACGCTCCGCG ((((((....)))))) | 57.4 | -28.9 |
| GCTAATGAAAATTAGC ((((((....)))))) | 50 | -31.7 |
| GTTCCTGGAAACAGGGAC ((.((((....)))).)) | 50.8 | -35.1 |
| GCTAAACGAAAGTTGAGC (((.(((....))).))) | 50.8 | -31.8 |
| GTGTTCGAAAGAATTCAC ((((((....)))..))) | 28.8 | -10.3 |
| GAAAAAGGAAACTTTTTC (((((((....))))))) | 46 | -39.7 |
| GCCTAAGGAAACTCAGGC ((((.((....)).)))) | 35.6 | -31.3 |
| GGAGCCCCGAAAGGGTCC (((..(((....)))))) | 47.4 | -20.4 |
| GATCGATGGCTCGATC ((((((....)))))) | 50.2 | -34 |
| GGTGTCGAAAGACCGACC ((((((....)))..))) | 39.1 | -14.9 |
| GCTACTGGAAACAGTAAC (.(((((....))))).) | 31.5 | -16 |
| GAGATCGGAAACGACCTC (((.(((....))).))) | 42.5 | -29.8 |
| GAGAACGAAAGTTAGCTC ((((((....)))..))) | 24.5 | -10 |
| GTGCCAGGAAACTGGCGC (.(((((....))))).) | 62 | -22.8 |
| GTAACCGAAAGGTTAC ((((((....)))))) | 67.1 | -29 |

| Sequence | Tm [1] [°C] | folding enthalpy [2] [kcal/mol] |
| --- | --- | --- |
| GCTTCGGGAAACTGAAGC (((((.(....).))))) | 53.2 | -41.3 |
| GAAAACGGAAACGTTCTC ((.((((....)))).)) | 30.4 | -12.7 |
| GTAGTCGGAAACAACTAC (((((.(....).))))) | 33.6 | -24.5 |
| GGATTAGGAAACTAGTCC (((.(((....))).))) | 37.2 | -25.2 |
| GGCAAAACGAAAGTTGCC (((..(((....)))))) | 52.7 | -38.6 |
| GGTGTCCGAAAGGATACC (((.(((....))).))) | 59.9 | -41.5 |
| GCAAGGCGAAAGCCGAGC ((..(((....)))..)) | 65 | -29.1 |
| CGCCCGGAAACGGAGGCG ((((((....)))..))) | 53.8 | -32.5 |
| GCGAGCGTTCGC ((((....)))) | 49 | -14.2 |
| GGATGAGCGAAAGCTTCC (((..(((....)))))) | 39.4 | -11.4 |
| GTTCTTCGAAAGAATAAC (((.(((....))).))) | 33.6 | -15.6 |
| CGTCCGGAAACGGGACG ((((((....))).))) | 55.8 | -30.4 |
| GATCACAGAGGTGATC ((((((....)))))) | 55.9 | -27.4 |
| GTACACGAAAGTGCTAC ((((((....))).))) | 39.9 | -15.9 |
| GCCGAGCGAAAGCTACGC ((..(((....)))..)) | 45.8 | -12.1 |
| GACCAGGGAAACCTGGCC (.(((((....))))).) | 45.5 | -15.2 |
| GATCTGCAACAGATC ((((((...)))))) | 46.3 | -28.8 |
| GACTACGGAAACGTAGTC (((((((....))))))) | 61.4 | -37.8 |
| GTCCCGCGAAAGCGGAC (((.(((....)))))) | 56.3 | -9.81 |
| GAAGACGAAAGTCGTTTC ((((((....)))..))) | 35.3 | -12.1 |
| GTCTGTGGAAACACGGAC (((.(((....))).))) | 53 | -34.9 |
| GCCATGCGAAAGCACTGC ((..(((....)))..)) | 31.8 | -10.4 |
| GATCATGCCTATGATC ((((((....)))))) | 52.3 | -42.4 |

| Sequence | Tm [1] [°C] | folding enthalpy [2] [kcal/mol] |
| --- | --- | --- |
| GCCCAGCGAAAGCTTTGC ((..(((....)))..)) | 37.6 | -7.49 |
| AGCGTGAAAACGCT (((((....))))) | 65.6 | -18.5 |
| GATCAGGGCGCTGATC ((((((....)))))) | 55.4 | -47.4 |
| GGATGCGGAAACGCATTC (.(((((....))))).) | 54.5 | -19.2 |
| GTTCTCGGAAACGAGAGC (.(((((....))))).) | 48.2 | -27.5 |
| GGTTACGAAAGTAGAACC ((((((....)))..))) | 37.8 | -18.2 |
| GATCTAAAGCTAGATC ((((((....)))))) | 35.4 | -18.3 |
| GGTACTCGAAAGAGGACC (((.(((....))).))) | 61.5 | -42.7 |
| GTGAGTACGAAAGTACAC (((..(((....)))))) | 42.2 | -16.3 |
| TCGTTGAAAAACGA (((((....))))) | 44.7 | -20.3 |
| GGGCCAGGAAACTGACCC (((.(((....))).))) | 50.4 | -40 |
| GTCAGCGAAAGCTCCGAC ((((((....)))..))) | 28.9 | -13.5 |
| GGATCCGAAAGGAACTCC ((((((....)))..))) | 34.7 | -13.3 |
| GATCTGGGATCAGATC ((((((....)))))) | 53.3 | -40.7 |
| GAACCCGAAAGGGAATTC ((((((....)))..))) | 31.4 | -12.1 |
| GATCCGAGGACGGATC ((((((....)))))) | 56.5 | -33.9 |
| GGGATAGGAAACTATTCC ((.((((....)))).)) | 40.7 | -34.3 |
| GATCGCTCAAGCGATC ((((((....)))))) | 68 | -43.6 |
| GGAGTGGAAACACTCC ((((((....)))))) | 63.2 | -33 |
| GGTTCCGAAAGGACCACC ((((((....)))..))) | 44.3 | -14 |
| GAGCAGCCGAAAGGCCTC (((..(((....)))))) | 31.7 | -10.8 |
| GTAACTCGAAAGAGTAC (((.(((....)))))) | 42.4 | -15 |
| GCAGGCGAAAGCCTTGC ((((((....))).))) | 59.2 | -17.6 |
